Measurements reported in ChEMBL document CHEMBL1649190, “Identification and characterization of mefloquine efficacy against JC virus in vitro” (Antimicrob Agents Chemother, 2009).
Counter-ions that a name gives are not always drawn.

Tests used:
JC polyomavirus [1] = experiment: microbe, parasite or virus in culture; type: functional, cell-based; conditions: M1/SVEdelta, SVG-A, 72 h
Plasma = experiment: Drug concentration in human plasma; type: ADME, cell-free; conditions: read-out: Drug uptake
in vitro [2] = conditions: human
in vitro [3] = conditions: human; remark: listed apart in the source
[4] = Lipophilicity, log P of the compound; type: physicochemical; conditions: octanol/water
JC polyomavirus [5] = experiment: Antiviral activity against JC polyomavirus Mad1 infected in human PHFG cells assessed as inhibition of viral replication after 7 to 10 days
JC polyomavirus [6] = experiment: Antiviral activity against JC polyomavirus M1/SVEdelta infected in human SVG-A cells assessed as inhibition of viral replication after 3 days; conditions: 72 h
JC polyomavirus [7] = experiment: Antiviral activity against JC polyomavirus Mad4 infected in human SVG-A cells assessed as inhibition of viral replication after 3 days; type: functional, cell-based; conditions: 72 h
Summary of the method: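 SVG-A cells (2,000/well) in MEM with 2% heat-inactivated FBS and 4 mM L-glutamine were exposed to JCV(Mad4) plus compound over a concentration range for 60 min at 37°C. Drug-containing medium was then added. Cells were fixed, then stained for VP1 (PAb597) and DAPI and imaged. Infection rate was % VP1+/DAPI+ cells; inhibition was scaled to infected and uninfected controls. EC50 came from a sigmoid fit, n = 5.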

[8] = SVG-A cells infected with JC polyomavirus M1/SVEdelta

SMILES	EC50 (JC polyomavirus [1]) [µM]	concentration (Plasma) [µM]	CC50 (in vitro [3]; SVG-A cells) [µM]	selectivity ratio (in vitro [2]; [8])	further results
O[C@@H](c1cc(C(F)(F)F)nc2c(C(F)(F)F)cccc12)[C@H]1CCCCN1 [(S,R)-MEFLOQUINE]	4.5	–	–	–	–
CC1=C(/C=C/C(C)=C/C=C/C(C)=C\C(=O)O)C(C)(C)CCC1 [ISOTRETINOIN]	4.4	24	> 40	–	selectivity ratio (in vitro [2]; svg-a): > 2
Cc1c(Cl)cccc1Nc1ccccc1C(=O)O [TOLFENAMIC ACID]	15	–	–	> 3	–
Cc1nccc2c1[nH]c1ccccc12 [HARMAN]	14.4	–	> 40	> 2	–
COc1ccc([C@@H]2Sc3ccccc3N(CCN(C)C)C(=O)[C@@H]2OC(C)=O)cc1 [DILTIAZEM HYDROCHLORIDE]	8.5	0.5	> 40	–	–
O=C(O)Cc1ccccc1Nc1c(Cl)cccc1Cl [DICLOFENAC SODIUM]	8.3	8	30.5	> 2	–
OC(c1cc(C(F)(F)F)nc2c(C(F)(F)F)cccc12)C1CCCCN1 (configuration not stated) [MEFLOQUINE]	4	6	–	–	logP [4]: 2.47; selectivity ratio (in vitro [2]; svg-a): > 2; IC50 (JC polyomavirus [5]): 5 µM; CC50 (in vitro [3]; svg-a): 16.1 µM; IC50 (JC polyomavirus [6]): 4 µM; IC50 (JC polyomavirus [7]): 4 µM; IC50 (JC polyomavirus [1]): 3.9 µM
O=C(O)c1ccccc1Nc1cccc(C(F)(F)F)c1 [FLUFENAMIC ACID]	11	–	–	> 3	–
O=c1c2ccccc2oc2ccccc12 [XANTHONE]	16.8	–	> 40	> 2	–
Cc1cccc(Nc2ccccc2C(=O)O)c1C [MEFENAMIC ACID]	10.9	40	> 40	> 2	–
Cc1c(Nc2ncccc2C(=O)O)cccc1C(F)(F)F [FLUNIXIN MEGLUMINE]	14.5	–	> 40	> 2	–
CC(C)c1ccc2c(c1)CC[C@H]1[C@](C)(C(N)=O)CCC[C@]21C [DEHYDROABIETAMIDE]	–	–	> 40	> 2	–
CC(=O)O[C@H]1C[C@@]2(C)[C@@H](C[C@@H](O)[C@H]3[C@@]4(C)CC[C@@H](O)[C@@H](C)[C@@H]4CC[C@@]32C)/C1=C(\CCC=C(C)C)C(=O)O [FUSIDIC ACID]	8.6	19	> 40	> 2	–
Clc1ccc(COC(Cn2ccnc2)c2ccc(Cl)cc2Cl)c(Cl)c1 (configuration not stated) [MICONAZOLE NITRATE]	–	–	–	–	CC50 (in vitro [3]; svg-a): 22.9 µM
O[C@H](c1cc(C(F)(F)F)nc2c(C(F)(F)F)cccc12)[C@@H]1CCCCN1 (racemic) [(R,S)-MEFLOQUINE]	2.7	–	–	–	–
COc1cc(C)c(C(=O)Oc2cc(C)c(C(=O)O)c(O)c2C)c(OC)c1C [DIFFRACTAIC ACID]	14.4	–	> 40	> 2	–
CCC(=O)Nc1ccc(Cl)c(Cl)c1 [PROPANIL]	7.8	–	> 40	> 2	–
